Experimental data: PubChem BioAssay AID652011 (Sanford-Burnham Center for Chemical Genomics, 2013)
Where “and” joins values, the source holds several entries; their conditions need not be identical. Equal entries are not always repeated.

These molecules were tested against Hypoxia-inducible factor 1-alpha (Homo sapiens) (UniProt Q16665) (assay: HIF reporter inhibition across pancreatic and renal lines – cell-based, luminescence, MIAPaCa-2, 786-0, panel, SAR follow-up (AID 652011)). Details: MIAPaCa-2/PANC HIF reporter, luciferase luminescence, desferoxamine, overnight, HIF1a, run 2; at 99 µM (top of the series).
Hypoxia-inducible factor 1-alpha (Homo sapiens), sequence (Q16665 whole entry, looked up): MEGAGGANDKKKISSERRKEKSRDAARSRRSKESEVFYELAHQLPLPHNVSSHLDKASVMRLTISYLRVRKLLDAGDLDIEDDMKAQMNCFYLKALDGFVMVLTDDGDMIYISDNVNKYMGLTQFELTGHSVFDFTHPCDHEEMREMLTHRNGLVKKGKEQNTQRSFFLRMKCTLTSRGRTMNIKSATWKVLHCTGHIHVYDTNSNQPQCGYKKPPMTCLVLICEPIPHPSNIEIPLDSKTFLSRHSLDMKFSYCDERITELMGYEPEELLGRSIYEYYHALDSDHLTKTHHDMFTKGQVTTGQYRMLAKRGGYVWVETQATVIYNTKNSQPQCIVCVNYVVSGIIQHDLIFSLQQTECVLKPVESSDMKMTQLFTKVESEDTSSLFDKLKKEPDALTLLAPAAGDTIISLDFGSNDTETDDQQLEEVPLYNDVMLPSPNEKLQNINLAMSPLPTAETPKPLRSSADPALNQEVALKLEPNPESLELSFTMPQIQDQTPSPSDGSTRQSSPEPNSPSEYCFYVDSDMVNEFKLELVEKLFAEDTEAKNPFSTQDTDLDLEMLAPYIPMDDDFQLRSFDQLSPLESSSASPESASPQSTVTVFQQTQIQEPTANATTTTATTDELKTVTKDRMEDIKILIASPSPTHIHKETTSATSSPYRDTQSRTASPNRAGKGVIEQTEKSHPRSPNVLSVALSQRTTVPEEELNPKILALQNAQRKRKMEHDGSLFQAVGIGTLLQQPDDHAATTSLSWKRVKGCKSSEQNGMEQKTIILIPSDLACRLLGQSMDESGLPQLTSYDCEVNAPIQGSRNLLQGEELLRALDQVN
Procedure, shortened: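 Also added: desferoxamine added before compound. Dosing: compounds from 10 mM and 0.3125 mM stocks, 1% DMSO final. Timing: overnight seeding and compound exposure, 37 °C, 5% CO2, 10-min detection. Detection: luciferase luminescence with One-Glo reagent.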

Row | Structure (SMILES) | inhibition
1 | CCNC(=O)CCc1nc(-c2ccccc2)no1 | -23.4%
2 | CCOc1ccc(-c2noc(CCC(=O)O)n2)cc1 | 70.3%
3 | CC(C)(C)c1ccc(-c2noc(CCC(=O)Nc3cccnc3)n2)cc1 | 85.6%
4 | CC(C)NC(=O)CCc1nc(-c2ccc(C(C)(C)C)cc2)no1 | 26.5%
5 | CN(C)C(=O)CCc1nc(-c2ccc(C(C)(C)C)cc2)no1 | -8.56% and -52.1%
6 | CNC(=O)CCc1nc(-c2ccc(C)cc2)no1 | 20.3%
7 | CCNC(=O)CCc1nc(-c2c(Cl)cccc2Cl)no1 | 28.8%
8 | CC(C)(C)c1ccc(-c2noc(CCC(=O)NCC3CCCO3)n2)cc1 (stereo not given) | 8.05%
9 | COC(=O)CCc1nc(-c2ccc(C(C)(C)C)cc2)no1 | 93.8%
10 | CNC(=O)CCc1nc(-c2ccc(OC)cc2)no1 | -31.5%
11 | CCc1ccc(-c2noc(CCC(=O)NC(C)(C)C)n2)cc1 | -0.564%
12 | CNC(=O)CCc1nc(-c2ccc(C(C)(C)C)cc2)no1 | 18.4%
13 | CCNC(=O)CCc1nc(-c2ccc(C(C)(C)C)cc2)no1 | 10.5% and -4.06%
14 | CCN(CC)C(=O)CCc1nc(-c2ccc(C(C)(C)C)cc2)no1 | 27.4% and 77.3%
15 | CCNC(=O)CCc1nc(-c2cccc(C)c2)no1 | -31.6%
16 | CC(C)(C)c1ccc(-c2noc(CCC(=O)N3CCCCC3)n2)cc1 | 103%
17 | CCNC(=O)CCc1nc(-c2ccc(OCC)cc2)no1 | -42.2%
18 | CC(C)(C)c1ccc(-c2noc(CCC(=O)Nc3cccc([N+](=O)[O-])c3)n2)cc1 | 91.4%
19 | COc1ccccc1NC(=O)CCc1nc(-c2ccc(C(C)(C)C)cc2)no1 | 81.3%
20 | O=C(O)CCc1nc(-c2ccccc2)no1 | 16.7%
21 | CCOc1ccccc1NC(=O)CCc1nc(-c2ccc(C(C)(C)C)cc2)no1 | 60%
22 | CC(C)(C)c1ccc(-c2noc(CCC(=O)Nc3ccccc3)n2)cc1 | 60.5%
23 | CC(C)(C)NC(=O)CCc1nc(-c2ccc(C(C)(C)C)cc2)no1 | 96.7%
24 | CC(C)(C)NC(=O)CCc1nc(-c2ccccc2)no1 | -36.5%
25 | CCC(C)NC(=O)CCc1nc(-c2ccc(C(C)C)cc2)no1 (stereo not given) | -0.644%
26 | CCCCc1ccc(-c2noc(CCC(=O)NC3CC3)n2)cc1 | 36%
27 | CCc1ccc(-c2noc(CCC(=O)NC3CC3)n2)cc1 | -49.4%
28 | CCC(C)NC(=O)CCc1nc(-c2ccccc2)no1 (stereo not given) | -19.7%
29 | CNC(=O)CCc1nc(-c2ccc(C(C)C)cc2)no1 | -35.5%
30 | CC(C)(C)c1ccc(-c2noc(CCC(=O)NCc3ccco3)n2)cc1 | 93.7% and 85.5%
